In ChEMBL document CHEMBL1152867, “Targeting QseC signaling and virulence for antibiotic development” (Science, 2008):
The source made the active and inactive calls. The calls are words filed in the database; no cut-off is given here.

Tested on: Escherichia coli
Assay: Inhibition of [3H]norepinephrine binding to Escherichia coli Qsec by liposome-based scintillation counting assay
Outline: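 Liposomes reconstituted with QseC were loaded with tritiated norepinephrine (5 μM) by freeze-thaw in liquid N2 and held 10 min at room temperature, so unbound signal could diffuse out. They were pelleted at 12,000g for 5 min and counted for tritium. Counts were normalized to liposomes loaded with 5 μM tyrosine. Compound was tested at 5 pM and 5 fM.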

Activity	SMILES
Active	Cc1ccc(N(CC2=NCCN2)c2cccc(O)c2)cc1
inactive	CC(C)NCC(O)COc1cccc2ccccc12 (configuration not stated)
